The nature of series [1]: melting temperature; fluorescence melt of hairpins on a sequencing array, two-state fit, raised by 9.35 °C to match UV melts. To be noted: sodium 0.088 M. A digest of the protocol:
(§1)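 Cy3 fluorescence of library hairpins on a sequenced MiSeq flow cell, with annealed Cy3 and quencher oligos, was imaged in 50 mM Na-HEPES pH 8.0, 25 mM NaCl in 2.5 °C steps up to 60 °C. Signals were normalised to pre-quench Cy3 and to control variants. Melting temperature and folding enthalpy came from bootstrapped two-state fits, inverse-variance combined over four replicates. Fitted temperatures were raised by 9.35 °C to match UV melts.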

Series [2] is described as follows: folding enthalpy; higher = less favourable; fluorescence melt of hairpins on a sequencing array, two-state fit. Particulars: sodium 0.088 M. A digest of the protocol: as §1

Turning to GGGATTGGAAACAATTCC ((.((((....)))).)), in series [1], the Tm amounted to 46.5 °C. In addition, the folding enthalpy in series [2] is -34 kcal/mol.
For the sequence GCTATGCGAAAGCTAAGC (((..((....))..))), in series [1], the Tm amounted to 47.6 °C. Besides, the folding enthalpy in series [2] was -17.2 kcal/mol.
As for GCTGCCGAAAGGCTAAGC ((((((....)))..))), in series [1], the Tm is 53.8 °C. In addition, the folding enthalpy in series [2] is -16.8 kcal/mol.
For the sequence GGACTCGAAAGAGCTTCC ((((((....)))..))), the Tm in series [1] turned out to be 35.3 °C. The folding enthalpy in series [2] is -18.9 kcal/mol.
With GCTCGTGGAAACATGGGC ((.(.((....)).).)), in series [1], the Tm amounted to 42.9 °C. Moreover, in series [2], the folding enthalpy was -17.1 kcal/mol.
For the sequence GCGAGGCATCGC ((((....)))), the Tm in series [1] was determined as 57.4 °C. In series [2], the folding enthalpy is -26.3 kcal/mol.
The corresponding values for GCGGTCGAAAGACCCGC ((((((....))).))) are 66.8 °C and -24 kcal/mol.
The corresponding values for GTGAATGGAAACATTCGC (.(((((....))))).) are 49.9 °C and -25.4 kcal/mol.
As to GCAAGCGGAAACACTTGC (((((.(....).))))), the Tm in series [1] turned out to be 48.3 °C. In series [2], the folding enthalpy is -46.6 kcal/mol.
Consider GGTACTCGAAAGAGACC (((.(((....)))))), for which the Tm in series [1] worked out at 43.1 °C. The folding enthalpy in series [2] is -23.6 kcal/mol.
For the sequence GATCCGGGAAACCAGATC ((((.((....)).)))), in series [1], the Tm is 35.6 °C. In addition, the folding enthalpy in series [2] was -27.8 kcal/mol.
In the case of GTGGCACGAAAGTGCAC (((.(((....)))))), in series [1], the Tm came out at 52.1 °C. Also, the folding enthalpy in series [2] is -11 kcal/mol.
For the sequence GACGCGGGAAACCACGTC ((((.((....)).)))), the Tm in series [1] amounted to 52.1 °C. The folding enthalpy in series [2] is -40.9 kcal/mol.
GATTCCGAAAGGAGCATC ((((((....)))..))): the Tm in series [1] turned out to be 27.3 °C. Moreover, the folding enthalpy in series [2] is -11.6 kcal/mol.
With GCGGAGCCGAAAGGCCGC (((..(((....)))))), the Tm in series [1] turned out to be 61.1 °C. Also, the folding enthalpy in series [2] is -18.8 kcal/mol.
With GTCAGTGGAAACGCTGAC (((((.(....).))))), the Tm in series [1] came to 54.2 °C. In addition, the folding enthalpy in series [2] is -40.5 kcal/mol.
On to GTATAGCGAAAGCTTTAC (((.(((....))).))), for which the Tm in series [1] was 40.9 °C. Also, in series [2], the folding enthalpy is -22 kcal/mol.
As for GGGCCGCGAAAGCGCCCC (((.(((....))).))), the Tm in series [1] is 68.8 °C. In series [2], the folding enthalpy was -12.4 kcal/mol.
The corresponding values for GACCACGAAAGTGCGTC ((((((....))).))) are 53.7 °C and -22.8 kcal/mol.
Consider GATCTCGCCAGAGATC ((((((....)))))), for which, in series [1], the Tm was 69 °C. In addition, the folding enthalpy in series [2] is -37.1 kcal/mol.
For GCAGTCCGAAAGGAGTGC (((.(((....))).))) the same measures were 65.8 °C and -47.7 kcal/mol.
For GATCAACATGTTGATC ((((((....)))))) the same measures were 54.7 °C and -56.2 kcal/mol.
With GATGACGAAAGTCTCATC ((((((....)))..))), the Tm in series [1] came to 32.5 °C. Moreover, the folding enthalpy in series [2] is -9.72 kcal/mol.
GAATCCGGAAACGGACTC ((.((((....)))).)): the Tm in series [1] worked out at 36.2 °C. Also, in series [2], the folding enthalpy is -17.9 kcal/mol.
On to GCGTAAGGAAACTTGCGC (((.(((....))).))), for which the Tm in series [1] stood at 54.6 °C. Moreover, the folding enthalpy in series [2] is -39.4 kcal/mol.
Regarding GCAGGCGAAAGCCCCTGC ((((((....)))..))), in series [1], the Tm came to 40.6 °C. Besides, in series [2], the folding enthalpy is -15.9 kcal/mol.
The corresponding values for CGGTCGGAAACGACCCG ((((((....))).))) are 51.5 °C and -10 kcal/mol.
As for GGGAGAGAAATCTCCC ((((((....)))))), in series [1], the Tm is 56.4 °C. The folding enthalpy in series [2] was -35 kcal/mol.
For GGTTGCGAAAGCAAAACC ((((((....)))..))) the same measures were 48.9 °C and -19.5 kcal/mol.
For GCATCGCGAAAGCAAGGC ((.(.((....)).).)), the Tm in series [1] came to 39.6 °C. Further, the folding enthalpy in series [2] was -12.7 kcal/mol.
For the sequence GAATTCGGAAACGGATTC ((((.((....)).)))), the Tm in series [1] came to 45.4 °C. For the same sequence, the folding enthalpy in series [2] was -36.2 kcal/mol.
The corresponding values for GATCAGTCACTGATC ((((((...)))))) are 50.1 °C and -39.9 kcal/mol.
GGAAACGGAAACATTTCC (((((.(....).))))): the Tm in series [1] was found to be 31.3 °C. Besides, in series [2], the folding enthalpy is -28.4 kcal/mol.
GGAAGGCGAAAGCCATCC (((.(((....))).))): the Tm in series [1] was 53.3 °C. For the same sequence, in series [2], the folding enthalpy is -21.1 kcal/mol.
With CGTCCGGAAACGGACACG ((((((....)))..))), in series [1], the Tm is 42.9 °C. Besides, in series [2], the folding enthalpy was -8.11 kcal/mol.
The corresponding values for GATCAGAATCCTGATC ((((((....)))))) are 46.9 °C and -31 kcal/mol.
As to GCGTGAAAACGC ((((....)))), the Tm in series [1] came to 58.5 °C. Further, the folding enthalpy in series [2] is -32.6 kcal/mol.
As to GCACTGACGAAAGTCTGC (((..(((....)))))), the Tm in series [1] was 38.1 °C. Besides, in series [2], the folding enthalpy is -14.3 kcal/mol.
For GGCCTACCGAAAGGTGCC (((..(((....)))))) the same measures were 46.7 °C and -20.7 kcal/mol.
Turning to GGCTTCTCGAAAGAGGCC (((..(((....)))))), the Tm in series [1] worked out at 47.1 °C. Besides, in series [2], the folding enthalpy is -24.4 kcal/mol.
Take GGGTTCGAAAGAAACCC ((((((....))).))): in series [1], the Tm was 54.4 °C. Also, in series [2], the folding enthalpy is -34.7 kcal/mol.
As for GGTGGTGGAAACGTCACC ((((..(....)..)))), the Tm in series [1] is 44.5 °C. For the same sequence, the folding enthalpy in series [2] was -23.4 kcal/mol.
The corresponding values for ACGGGGAAACCCGT (((((....))))) are 65.1 °C and -17.3 kcal/mol.
Turning to GCCAGCGAAAGCTAAGGC ((((((....)))..))), the Tm in series [1] was determined as 53.7 °C. In series [2], the folding enthalpy is -21.2 kcal/mol.
Regarding GCCCTTGGAAACAAAGGC (((.(((....))).))), in series [1], the Tm was found to be 35.3 °C. Also, the folding enthalpy in series [2] was -28.2 kcal/mol.
As to GCATCGCGAAAGCGTCGC ((..(((....)))..)), the Tm in series [1] amounted to 42.1 °C. For the same sequence, in series [2], the folding enthalpy was -11.5 kcal/mol.
As to GTCCTCGAAAGAGGTGAC ((((((....)))..))), the Tm in series [1] stood at 35.5 °C. Further, the folding enthalpy in series [2] was -11.6 kcal/mol.
The corresponding values for GAAAGCGGAAACGCCTTC (((.(((....))).))) are 34.1 °C and -18.4 kcal/mol.
For GTCTCCGAAAGGATCGAC ((((((....)))..))) the same measures were 31.4 °C and -14.7 kcal/mol.
Regarding GGCTGCGAAAGCATCGCC ((((((....)))..))), the Tm in series [1] is 48.5 °C. In addition, the folding enthalpy in series [2] is -21.8 kcal/mol.
For GCCCGCGAAAGCGTCGGC ((((((....)))..))) the same measures were 56.5 °C and -17.9 kcal/mol.
With GTTCCCGGAAACGGGGAC ((.((((....)))).)), the Tm in series [1] is 58.5 °C. Further, the folding enthalpy in series [2] was -26.8 kcal/mol.
In the case of GGACGCGGAAACACGCCC ((.((.(....).)).)), the Tm in series [1] turned out to be 34.3 °C. Further, the folding enthalpy in series [2] was -18.9 kcal/mol.
As for GCGGTGCGAAAGCGCGGC ((.(.((....)).).)), the Tm in series [1] stood at 64.5 °C. The folding enthalpy in series [2] is -25 kcal/mol.
On to GATCTCACTAGAGATC ((((((....)))))), for which the Tm in series [1] turned out to be 54.3 °C. In addition, the folding enthalpy in series [2] was -40.9 kcal/mol.
Turning to GCTTCCGGAAACGGGAGC (((.(((....))).))), the Tm in series [1] came out at 59.5 °C. Also, the folding enthalpy in series [2] is -40.1 kcal/mol.
Turning to GCCGGGGCGAAAGCCGGC (((..(((....)))))), the Tm in series [1] came out at 69 °C. Besides, the folding enthalpy in series [2] was -20 kcal/mol.
GTGTTGGGAAACCGATAC ((.(.((....)).).)): the Tm in series [1] was determined as 33.3 °C. Moreover, the folding enthalpy in series [2] was -18.3 kcal/mol.
For GCTCCGGGAAACCGAAGC (((.(((....))).))) the same measures were 47.5 °C and -27.9 kcal/mol.
Take CTTCAGAAATGAAG (((((....))))): the Tm in series [1] worked out at 36 °C. In addition, the folding enthalpy in series [2] was -11.5 kcal/mol.
Take GGGTTGCGAAAGCATCCC (((.(((....))).))): the Tm in series [1] is 59.1 °C. The folding enthalpy in series [2] is -34.1 kcal/mol.
As to GAGTGGGGAAACCCACTC (((((((....))))))), the Tm in series [1] turned out to be 67.7 °C. In addition, the folding enthalpy in series [2] was -29.8 kcal/mol.
With GACTAGGCGAAAGCCGTC (((..(((....)))))), the Tm in series [1] came out at 50.4 °C. Further, the folding enthalpy in series [2] was -8.71 kcal/mol.
Turning to CTTAGGAAACTAAG (((((....))))), the Tm in series [1] was determined as 33.4 °C. The folding enthalpy in series [2] was -11.4 kcal/mol.
As to GAGTGCGGAAACGCGTTC ((..(((....)))..)), the Tm in series [1] is 34.3 °C. In addition, the folding enthalpy in series [2] was -13 kcal/mol.
With GGATCCGAAAGGATGTCC ((((((....)))..))), the Tm in series [1] came out at 35.2 °C. The folding enthalpy in series [2] was -12.5 kcal/mol.
With GCGTAAGGAAACTCACGC ((((.((....)).)))), in series [1], the Tm was found to be 43.8 °C. The folding enthalpy in series [2] was -26.5 kcal/mol.
On to GCCTAGCGAAAGCTGTGC ((..(((....)))..)), for which the Tm in series [1] was found to be 41.2 °C. For the same sequence, the folding enthalpy in series [2] was -13 kcal/mol.
On to GCGACGCGAAAGCTTCGC ((((.((....)).)))), for which the Tm in series [1] turned out to be 65.2 °C. In addition, the folding enthalpy in series [2] is -45.6 kcal/mol.
For CGACACCGGAAACGGTCG (((..(((....)))))) the same measures were 42 °C and -13.7 kcal/mol.
For the sequence GTGCTGCGAAAGCATCAC (((.(((....))).))), the Tm in series [1] worked out at 52 °C. In addition, the folding enthalpy in series [2] was -31.9 kcal/mol.
As for GCTTACGAAAGTATGAGC ((((((....)))..))), the Tm in series [1] turned out to be 34.7 °C. Besides, in series [2], the folding enthalpy is -20.5 kcal/mol.
Take GTTATCTCGAAAGAGAAC (((..(((....)))))): the Tm in series [1] was 29.8 °C. For the same sequence, the folding enthalpy in series [2] was -11.8 kcal/mol.
As for GATCATAGCAATGATC ((((((....)))))), in series [1], the Tm worked out at 47.4 °C. For the same sequence, in series [2], the folding enthalpy was -40.3 kcal/mol.

(Values after the array DNA melting data of Ke et al. (doi:10.1101/2024.01.08.574731).)
